# According to ChEMBL document CHEMBL4007421, “Discovery and Preclinical Characterization of 3-((4-(4-Chlorophenyl)-7-fluoroquinoline-3-yl)sulfonyl)benzonitrile, a Novel Non-acetylenic Metabotropic Glutamate Receptor 5 (mGluR5) Negative Allosteric Modulator for Psychiatric Indications” (J Med Chem, 2017):
# Calls of active or inactive are those of the source. No cut-off for these calls is given here.
# Key:
# [1] = Plasma concentration in ip dosed Wistar rat at anxiolytic MED administered as suspension after 45 mins during Vogel punished drinking conflict test; assay type: ADME, organism-based
# Method in brief: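 Vehicle was a suspension containing 5% Tween 80, given i.p. at the Vogel minimum effective dose. Plasma was sampled about 45 min after dosing, right after the Vogel punished drinking test.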
# [2] = Clearance in male Crl:CD(SD) rat at 0.5 mg/kg, iv; assay type: ADME, organism-based; details: in vivo
# [3] = Plasma protein binding in human; assay type: ADME, cell-free; details: read-out: PPB (converted)
# [4] = Volume of distribution in female beagle dog at 0.5 mg/kg, iv administered as infusion; assay type: ADME, organism-based, Canis lupus familiaris; details: in vivo
# Method in brief: (§1)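 Single-dose PK: i.v. and oral dosing in Crl:CD(SD) rats and beagle dogs, plus a pilot oral nasogastric study in Cynomolgus monkeys using a Type IV lipid formulation. Rat i.v. vehicle was 80% cosolvent. Monkeys were fasted from 2 h before until 2 h after dosing, n=3 per sex. Rats also received [14C]-labelled compound orally at 50 mg/kg, with total radioactivity followed. Parameters are means; monkey values are medians.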
# [5] = Terminal elimination half life in female Crl:CD(SD) rat at 4.5 mg/kg, po; assay type: ADME, organism-based; details: in vivo, read-out: beta t1/2 (converted); method in brief: as §1
# Rattus norvegicus [6] = assay: Effect on spatial learning performance in po dosed Wistar rat measured as escape latency dosed 1 hr prior to first daily trial by Morris water maze test; assay type: ADME, organism-based; details: in vivo
# Method in brief: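 Morris water maze with male Harlan-Wistar rats (190–220 g): three trials a day for 4 days, hidden 10 cm platform, video tracking; 30 mg/kg p.o. in Type IV lipid formulation 1 h before first daily trial; plasma taken after last Day 4 trial; 7–17 rats/group.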
# [7] = Clearance in female beagle dog at 0.5 mg/kg, iv administered as infusion; assay type: ADME, organism-based, Canis lupus familiaris; details: in vivo
# [8] = Plasma concentration in Wistar rat at 10 mg/kg, po qd measured after first dosing during Vogel punished drinking conflict test; assay type: ADME, organism-based
# Method in brief: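 Vogel punished-drinking test in rats after 24 h water deprivation, with 60 s unpunished drinking; oral 10 mg/kg given once daily for 19 days, vehicle group dosed only on Day 19 as first-dose control; plasma sampled right after test; n=10 per group; ANOVA with Duncan post-hoc.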
# [9] = Terminal elimination half life in male Crl:CD(SD) rat at 4.5 mg/kg, po; assay type: ADME, organism-based; details: in vivo, read-out: beta t1/2 (converted); method in brief: as §1
# [10] = target: Metabotropic glutamate receptor 1 (Rattus norvegicus) (UniProt P23385); assay: Negative allosteric modulation of mGluR1 in newborn Sprague-Dawley rat cerebelli assessed as reduction of DHPG-induced cytosolic Ca2+ influx after 10 to 20 mins by fluo-4/AM-dye based fluorometric analysis; assay type: functional
# Rattus norvegicus [11] = assay: Therapeutic index, ratio of plasma concentration causing effect on spatial learning performance in po dosed Wistar rat by Morris water maze test to plasma concentration causing anxiolytic activity in Wistar rat by Vogel punished drinking conflict test
# Method in brief: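 Index is the plasma level in rats at 30 mg/kg p.o. in the Morris water maze (sampled after the last trial on Day 4) divided by the plasma level at the Vogel minimum effective dose. Vogel plasma was sampled right after the test.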
# [12] = Cmax in fasted female cynomolgus monkey at 9 mg/kg, po administered as single dose; assay type: ADME, organism-based, Macaca fascicularis; parameters: dose 9 mg/kg, route oral; details: in vivo
# [13] = Tmax in fasted male cynomolgus monkey at 9 mg/kg, po administered as single dose; assay type: ADME, organism-based, Macaca fascicularis; details: in vivo; method in brief: as §1
# Cytochrome P450 3A4 = Cytochrome P450 3A4 (Homo sapiens, UniProt P08684); assay: Inhibition of CYP3A4 in human liver microsomes; assay type: ADME
# [14] = target: T1, Metabotropic glutamate receptor 5 (Homo sapiens, UniProt P41594); assay: Displacement of [3H]M-MPEP from mGluR5 in male human post mortem parietal cortical tissue after 30 mins by scintillation counting method
# Rattus norvegicus [15] = assay: Anxiolytic activity in po dosed Wistar rat assessed as increase in water drinking time during punished period administered as suspension by Vogel punished drinking conflict test; assay type: functional; details: read-out: MED
# Method in brief: (§2)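 Vogel punished-drinking test in rats, single i.p. or p.o. dose as suspension in 5% Tween 80; plasma sampled ~45 min after i.p. or ~75 min after p.o. dosing.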
# [16] = Cmax in fasted male beagle dog at 1 mg/kg, po; assay type: ADME, organism-based, Canis lupus familiaris; parameters: dose 1 mg/kg, route oral; details: in vivo
# [17] = Tmax in male Crl:CD(SD) rat at 4.5 mg/kg, po; assay type: ADME, organism-based; details: in vivo; method in brief: as §1
# [18] = Terminal elimination half life in fasted male beagle dog at 1 mg/kg, po; assay type: ADME, organism-based, Canis lupus familiaris; details: in vivo, read-out: beta t1/2 (converted); method in brief: as §1
# [19] = AUC in male Crl:CD(SD) rat at 4.5 mg/kg, po; assay type: ADME, organism-based; details: in vivo
# [20] = AUC in female beagle dog at 0.5 mg/kg, iv administered as infusion; assay type: ADME, organism-based, Canis lupus familiaris; details: in vivo
# [21] = Terminal elimination half life in male beagle dog at 0.5 mg/kg, iv administered as infusion; assay type: ADME, organism-based, Canis lupus familiaris; details: in vivo, read-out: beta t1/2 (converted); method in brief: as §1
# [22] = AUC in male Crl:CD(SD) rat at 0.5 mg/kg, iv; assay type: ADME, organism-based; details: in vivo
# [23] = Cmax in male beagle dog at 0.5 mg/kg, iv administered as infusion; assay type: ADME, organism-based, Canis lupus familiaris; parameters: dose 0.5 mg/kg, route intravenous; details: in vivo
# MDR1 = assay: Ratio of apparent outward permeability to apparent inward permeability in MDCK2-MDR1 cells; assay type: ADME, cell-based, Canis lupus familiaris; details: dog, MDCK-MDR1
# Method in brief: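 MDCKII-MDR1 cell monolayers used as an in vitro surrogate of brain penetration. Transport was measured in both the inward and outward directions, and an apparent permeability (Papp) was calculated for each. The directional ratio (PDR) is Papp outward divided by Papp inward.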
# Rattus norvegicus [24] = assay: Anxiolytic activity in ip dosed Wistar rat assessed as increase in water drinking time during punished period administered as suspension by Vogel punished drinking conflict test; assay type: functional; details: read-out: MED; method in brief: as §2
# [25] = Tmax in fasted male beagle dog at 1 mg/kg, po; assay type: ADME, organism-based, Canis lupus familiaris; details: in vivo; method in brief: as §1
# [26] = Cmax in fasted female beagle dog at 1 mg/kg, po; assay type: ADME, organism-based, Canis lupus familiaris; parameters: dose 1 mg/kg, route oral; details: in vivo
# [27] = Cmax in male Crl:CD(SD) rat at 4.5 mg/kg, po; assay type: ADME, organism-based; parameters: dose 4.5 mg/kg, route oral; details: in vivo
# Rattus norvegicus [28] = assay: Toxicity in po dosed Harlan-Wistar rat assessed as effect on ambulatory movement at 10 to 30 mg/kg, po by photocell-based activity monitor test; assay type: organism-based; details: in vivo
# Method in brief: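 Male Wistar rats were given 0, 10, 30 or 50 mg/kg p.o. Spontaneous locomotor activity (ambulatory movement) was recorded in a photocell-based activity monitor.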
# [29] = AUC in female Crl:CD(SD) rat at 0.5 mg/kg, iv; assay type: ADME, organism-based; details: in vivo
# [30] = Tmax in female Crl:CD(SD) rat at 4.5 mg/kg, po; assay type: ADME, organism-based; details: in vivo; method in brief: as §1
# [31] = target: T1, Metabotropic glutamate receptor 5; assay: Displacement of [3H]M-MPEP from mGluR5 in female human post mortem parietal cortical tissue after 30 mins by scintillation counting method
# Rattus norvegicus [32] = assay: Anxiolytic activity in po dosed Wistar rat assessed as reduction in freezing behavior by contextual fearing test; assay type: functional
# Rattus norvegicus [33] = assay: Therapeutic index, ratio of MED for effect on spatial learning performance in po dosed Wistar rat by Morris water maze test to MED for anxiolytic activity in Wistar rat by Vogel punished drinking conflict test
# Method in brief: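 Index is the Morris water maze minimum effective dose (oral, given 1 h before the first daily trial, 4 days of 3 trials) divided by the Vogel punished drinking minimum effective dose.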
# Liver = assay: Intrinsic clearance in dog liver microsomes at 2.5 uM assessed per gram of liver; assay type: ADME, Canis lupus familiaris, microsome
# [34] = Plasma protein binding in dog; assay type: ADME, cell-free, Canis lupus familiaris; details: read-out: PPB (converted)
# T1 sequence (P41594 whole entry): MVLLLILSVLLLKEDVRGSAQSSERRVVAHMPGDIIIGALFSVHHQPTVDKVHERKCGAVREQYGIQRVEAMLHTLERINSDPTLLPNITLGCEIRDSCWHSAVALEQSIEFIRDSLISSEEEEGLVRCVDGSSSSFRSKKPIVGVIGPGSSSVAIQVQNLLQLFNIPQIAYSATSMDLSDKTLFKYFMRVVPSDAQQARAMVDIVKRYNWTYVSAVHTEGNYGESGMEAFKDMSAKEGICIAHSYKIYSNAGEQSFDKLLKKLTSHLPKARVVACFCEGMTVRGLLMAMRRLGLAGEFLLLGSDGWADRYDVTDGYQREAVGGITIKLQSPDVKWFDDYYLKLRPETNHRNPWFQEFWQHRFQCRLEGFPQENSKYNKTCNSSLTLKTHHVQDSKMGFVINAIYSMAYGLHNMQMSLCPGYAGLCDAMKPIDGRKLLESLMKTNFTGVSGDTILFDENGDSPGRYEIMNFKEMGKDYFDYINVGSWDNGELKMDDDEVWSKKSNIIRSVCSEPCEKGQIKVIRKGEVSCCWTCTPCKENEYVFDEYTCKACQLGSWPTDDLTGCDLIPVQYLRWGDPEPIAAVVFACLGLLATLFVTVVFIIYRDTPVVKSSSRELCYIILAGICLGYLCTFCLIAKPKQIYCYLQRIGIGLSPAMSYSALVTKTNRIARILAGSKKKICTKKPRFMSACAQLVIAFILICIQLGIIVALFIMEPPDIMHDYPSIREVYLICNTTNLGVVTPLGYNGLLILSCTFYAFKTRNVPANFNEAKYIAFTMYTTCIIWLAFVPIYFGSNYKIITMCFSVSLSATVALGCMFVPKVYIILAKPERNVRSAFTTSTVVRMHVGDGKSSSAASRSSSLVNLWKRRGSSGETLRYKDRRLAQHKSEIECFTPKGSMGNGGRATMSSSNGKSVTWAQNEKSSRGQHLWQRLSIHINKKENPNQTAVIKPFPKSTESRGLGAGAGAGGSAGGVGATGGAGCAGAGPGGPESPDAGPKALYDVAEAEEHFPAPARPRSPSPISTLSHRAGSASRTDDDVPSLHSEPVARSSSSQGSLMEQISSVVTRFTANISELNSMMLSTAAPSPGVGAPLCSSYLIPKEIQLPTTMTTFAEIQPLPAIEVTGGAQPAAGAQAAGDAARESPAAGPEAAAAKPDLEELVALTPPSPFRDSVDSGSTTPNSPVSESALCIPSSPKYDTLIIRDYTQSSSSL
# Metabotropic glutamate receptor 1 (Rattus norvegicus), sequence (P23385 19-1199 limits assumed): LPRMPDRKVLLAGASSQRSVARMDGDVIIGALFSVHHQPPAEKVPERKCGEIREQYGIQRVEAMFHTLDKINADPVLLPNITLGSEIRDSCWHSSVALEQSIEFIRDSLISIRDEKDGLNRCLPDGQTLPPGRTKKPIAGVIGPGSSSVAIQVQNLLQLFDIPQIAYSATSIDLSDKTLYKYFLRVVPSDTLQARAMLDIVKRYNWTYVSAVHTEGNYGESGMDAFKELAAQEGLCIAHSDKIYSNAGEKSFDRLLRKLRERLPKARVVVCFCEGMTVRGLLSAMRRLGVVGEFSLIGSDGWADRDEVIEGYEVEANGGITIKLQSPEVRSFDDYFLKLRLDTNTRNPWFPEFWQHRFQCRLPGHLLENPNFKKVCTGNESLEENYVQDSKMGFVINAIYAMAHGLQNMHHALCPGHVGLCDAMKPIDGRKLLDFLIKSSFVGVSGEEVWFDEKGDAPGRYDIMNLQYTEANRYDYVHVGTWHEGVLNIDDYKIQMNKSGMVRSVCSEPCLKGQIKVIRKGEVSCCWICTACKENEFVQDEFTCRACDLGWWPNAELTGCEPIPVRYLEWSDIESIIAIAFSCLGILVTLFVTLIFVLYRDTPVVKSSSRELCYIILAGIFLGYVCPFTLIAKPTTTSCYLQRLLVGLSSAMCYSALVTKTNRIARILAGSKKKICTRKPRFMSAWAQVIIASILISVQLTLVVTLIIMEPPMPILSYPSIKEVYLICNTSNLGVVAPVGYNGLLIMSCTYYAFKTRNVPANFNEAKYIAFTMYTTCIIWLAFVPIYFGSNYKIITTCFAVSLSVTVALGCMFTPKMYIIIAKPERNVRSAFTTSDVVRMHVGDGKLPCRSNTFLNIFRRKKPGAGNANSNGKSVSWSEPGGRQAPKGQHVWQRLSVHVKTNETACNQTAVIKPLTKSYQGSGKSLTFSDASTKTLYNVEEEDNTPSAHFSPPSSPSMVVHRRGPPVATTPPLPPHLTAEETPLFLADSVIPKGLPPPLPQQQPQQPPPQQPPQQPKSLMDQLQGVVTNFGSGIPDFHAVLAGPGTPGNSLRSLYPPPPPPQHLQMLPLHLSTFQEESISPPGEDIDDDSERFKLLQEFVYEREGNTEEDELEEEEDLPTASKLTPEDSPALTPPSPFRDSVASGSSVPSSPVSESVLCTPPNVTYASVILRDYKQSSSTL
# Cytochrome P450 3A4, sequence (P08684 whole entry): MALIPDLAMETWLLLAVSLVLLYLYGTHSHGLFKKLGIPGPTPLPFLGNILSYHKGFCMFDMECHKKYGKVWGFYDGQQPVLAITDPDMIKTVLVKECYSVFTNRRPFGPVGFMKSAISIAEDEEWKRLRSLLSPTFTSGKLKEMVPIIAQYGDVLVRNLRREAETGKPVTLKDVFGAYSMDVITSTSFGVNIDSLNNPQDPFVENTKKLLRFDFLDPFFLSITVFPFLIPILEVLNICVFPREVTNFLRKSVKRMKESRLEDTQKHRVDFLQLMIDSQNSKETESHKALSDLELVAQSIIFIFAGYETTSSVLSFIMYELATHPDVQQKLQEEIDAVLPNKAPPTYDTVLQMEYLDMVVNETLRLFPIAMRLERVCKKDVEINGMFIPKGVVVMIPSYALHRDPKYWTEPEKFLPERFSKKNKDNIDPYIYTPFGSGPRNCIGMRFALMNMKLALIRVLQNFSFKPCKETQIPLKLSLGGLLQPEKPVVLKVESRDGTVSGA
smiles,measurement,setting,value
N#Cc1cccc(S(=O)(=O)c2cnc3cc(F)ccc3c2-c2ccc(Cl)cc2)c1,concentration at 0.75 h,[1],51.1 nM
same,clearance,[2],27.9 mL/min/kg
same,fraction unbound,[3],0.0039
same,Vd,[4],9.2 L/kg
same,half-life,[5],6.3 h
same,Activity,Rattus norvegicus [6],Non-Toxic
same,MED,Rattus norvegicus [6],> 30 mg/kg
same,clearance,[7],9.22 mL/min/kg
same,concentration at 1 day,[8],787 nM
same,half-life,[9],7.06 h
same,Activity,[10],Active
same,TI,Rattus norvegicus [11],28.3
same,Cmax,[12],33 nM
same,Tmax,[13],1.7 h
same,IC50,Cytochrome P450 3A4,> 10000 nM
same,Ki,[14],10.8 nM
same,minimal effective dose,Rattus norvegicus [15],0.5 mg/kg
same,Cmax,[16],492 nM
same,Tmax,[17],0.75 h
same,half-life,[18],12.8 h
same,AUC,[19],2.19 µM·h
same,AUC,[20],2.22 µM·h
same,half-life,[21],12.2 h
same,AUC,[22],0.707 µM·h
same,Cmax,[23],1540 nM
same,efflux ratio,MDR1,0.74
same,minimal effective dose,Rattus norvegicus [24],3 mg/kg
same,Tmax,[25],0.75 h
same,Cmax,[26],551 nM
same,Cmax,[27],369 nM
same,Activity,Rattus norvegicus [28],Non-Toxic
same,AUC,[29],1.38 µM·h
same,Tmax,[30],0.75 h
same,Ki,[31],12.1 nM
same,Activity,Rattus norvegicus [32],Dose-dependent effect
same,ED50,Rattus norvegicus [32],0.95 mg/kg
same,TI,Rattus norvegicus [33],>30
same,CLint,Liver,0.27 mL/min/g
same,fraction unbound,[34],0.0025
